High-throughput results (PubChem BioAssay)
Gli-Sufu antag: Gli-Sufu pathway antagonism. Sufu-KO-LIGHT fibroblasts, Gli luciferase reporter luminescence. inhibition, % at 5 µM. 0.74% of 340,000 active. AID 588413;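 active = inhibition above about 55%, limit read from the data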
CHOP UPR activ: apoptotic UPR (CHOP) activation; CHO-CHOP luciferase reporter, luminescence; percent of tunicamycin response over DMSO baseline; activation, % at 10 µM; 0.34% of 330,000 active; AID 449763;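 active = at 10 µM dose, activation of 40% or more, normalized to positive control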
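System: CHO-CHOP luciferase reporter cell line | Buffer or medium: F12 medium containing 10% fetal bovine serum | Doses: One dose, 10 µM in 0.5% DMSO | Times: 6 h compound exposure at 37 °C after overnight seeding | Signal: Luciferase luminescence | Read-out: % activation vs tunicamycin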
Jurkat NFkB inh: lowers PMA/ionomycin-induced NF-kB signal in Jurkat cells; PMA/ionomycin-induced NF-kB luciferase reporter, luminescence; 0.53% of 330,000 active; AID 435003; inhibition, % at 4 µM; in the data active = inhibition above about 50%
CHOP inhibitor: CHOP inhibition in unfolded protein response; CHO-K1 CHOP-promoter luciferase, tunicamycin-induced, 15-18 h; inhibition, % at 10 µM; AID 2732; 3.8% of 220,000 active;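 active = compounds that reduced the stress-induced luciferase reporter signal by more than about 70% of percent inhibition, limit read from the data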
XBP1 UPR activ: activators of adaptive arm of unfolded protein response (XBP1); CHO-XBP1 luciferase reporter, IRE1-XBP1 UPR activation, luminescence; percent of tunicamycin response, DMSO as zero; activation, % at 20 µM; 0.33% of 330,000 active;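 active = versus positive control, 20 µM dose yields 30% or more activation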
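Test system: CHO-XBP1 luciferase reporter cells | Buffer or medium: Serum-containing F12 medium, 10% FBS | Schedule: 6 h compound exposure at 37 °C, 5% CO2 | Detection: Steady-Glo luciferase glow luminescence, 10 min after reagent addition | Read-out basis: Activation, % of tunicamycin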
697 NFkB inh: lowers PMA/ionomycin-induced NF-kB signal in 697 B cells; AID 435022; 697 B-cell NF-kB luciferase reporter, 16 h; inhibition, % at 4 µM; 0.33% of 330,000 active; in the data active = inhibition above about 35%
697 NFkB conf: inhibitors of the PMA/ionomycin-induced NF-kB reporter in 697 B cells, retest. AID 449746. inhibition, % at 4 µM. 697 B-cell NF-kB luciferase, 16 h. shares compounds with 697 NFkB inh. 35% of 2,000 active; in the data active = inhibition mostly above about 28%, no sharp cut-off; inactive = mostly below about 22%
Large screens that a line does not name were inactive (follow-up assays come after a bar, where shown). Compounds with a hit are over-represented: about 3.9% of the library has one in this group of screens.

CC(C)(C)c1ccc(-c2noc(CCC(=O)NCC3CCCO3)n2)cc1 (stereo not drawn)	Gli-Sufu antag 73.1, CHOP inhibitor 89.5, 697 NFkB inh 95.9 | 697 NFkB conf 87.5
CN(C)S(=O)(=O)n1cc(/C=C(\NC(=O)c2ccccc2F)C(=O)NCCCn2ccnc2)c2ccccc21	none (no result: CHOP inhibitor)
COc1cccc(CN(C)C(=O)c2ccc(Oc3ccccc3)cc2)c1OC	none (no result: CHOP inhibitor)
O=C(CCN1C(=O)/C(=C/c2ccccc2)SC1=S)Nc1ccccn1	none (no result: CHOP inhibitor)
O=C1CC(c2ccc3c(c2)OCO3)CN1 (stereo not drawn)	697 NFkB inh 38.3 | 697 NFkB conf inactive
CC(C)(C)c1ccc(C(=O)NC(=S)Nc2nc3c(s2)CCCC3)cc1	none
N#Cc1cccc(NC(=O)CSc2cccc[n+]2[O-])c1	none (no result: CHOP inhibitor)
CCCCc1cc(=O)oc2cc(OCC(=O)N(CC)CC)ccc12	697 NFkB inh 39.2 | 697 NFkB conf inactive
CCOc1ccc(-c2cc(CCCC(=O)NCc3ccco3)no2)cc1	CHOP inhibitor 84.5, 697 NFkB inh 57.3 | 697 NFkB conf 46.0
NS(=O)(=O)c1ccc(CCNC(=O)c2ccc(NS(=O)(=O)c3ccc4[nH]c(=O)[nH]c4c3)cc2)cc1	none (no result: CHOP inhibitor)
Cn1c(=O)cc(OCCCC(=O)N2CCCCC2)c2ccccc21	697 NFkB inh 38.5 | 697 NFkB conf 42.0
O=C(COC(=O)C1CCN(S(=O)(=O)c2ccc3c(c2)OCCO3)CC1)NC1CCCCC1	697 NFkB inh 35.6 (no result: CHOP inhibitor) | 697 NFkB conf inactive
Cn1c(=O)cc(OCCCC(=O)NC2CCCC2)c2ccccc21	697 NFkB inh 68.5 | 697 NFkB conf 46.2
COC(=O)C1=C[C@@H](C(=O)OC)C2C3=C(C(=O)C24CCCCC4)[C@H](C)n2c(=O)n(-c4ccccc4)c(=O)n2[C@@H]3C1 (stereo partly drawn)	697 NFkB inh 38.1 (no result: CHOP inhibitor) | 697 NFkB conf inactive
O=S(=O)(NCc1ccccc1)c1ccc(S(=O)(=O)NCC2CCCO2)cc1 (stereo not drawn)	none
COc1ccc(C(O)Cn2ccsc2=NC(C)=O)cc1 (stereo not drawn)	none (no result: CHOP inhibitor)
COc1ccc(Nc2nc(C)c3ccccc3n2)cc1	none
COc1ccc(-c2ccoc2)cc1[C@H]1[C@H]2C=CC[C@@H](C)[C@@H]2C(=O)N1Cc1ccccc1	697 NFkB inh 47 | 697 NFkB conf 40
O=C(O)CCSc1ncnc2sc(-c3ccccc3)cc12	CHOP inhibitor 88.9, 697 NFkB inh 80.7 | 697 NFkB conf 62.5
CC1CCc2nc(NC(=O)C3COc4ccccc4O3)sc2C1 (stereo not drawn)	CHOP inhibitor 78.5 | 697 NFkB conf inactive
Cc1ccc([N+](=O)[O-])cc1S(=O)(=O)Nc1ccc(-c2ccc(N3CCOCC3)nn2)cc1	none (no result: CHOP inhibitor)
Cc1cccn2c(=O)c3cc(C(=O)NC4CCCCC4)c(=N)n(CCN4CCOCC4)c3nc12	697 NFkB inh 53.5 | 697 NFkB conf 39.2
CN(CC(=O)Nc1ccccc1Cl)C(=O)COC(=O)c1ccc(S(=O)(=O)C(F)F)cc1	none (no result: CHOP inhibitor)
CC(C)(C)c1ccc(-c2noc(CCC(=O)N3CCOCC3)n2)cc1	697 NFkB inh 51.7 | 697 NFkB conf 36.7
O=C(O)c1ccc(N2C(=O)c3[nH]nc(-c4ccccc4)c3C2c2ccccc2)cc1 (stereo not drawn)	none
C[C@H](NC(=O)OCc1ccccc1)C(=O)NNC(=O)[C@H](Cc1ccccc1)NC(=O)OC(C)(C)C	none
Cc1ccc(C(=O)CSc2nnc(COc3ccccc3)o2)cc1	697 NFkB inh 53.9 | 697 NFkB conf 40.5
COc1ccc(N2CCN(C(CNC(=O)COc3ccccc3)c3ccco3)CC2)cc1 (stereo not drawn)	none (no result: CHOP inhibitor)
O=[N+]([O-])c1ccc(Cl)cc1C=NNc1ccccn1	none (no result: CHOP UPR activ, Jurkat NFkB inh, CHOP inhibitor, XBP1 UPR activ, 697 NFkB inh)
CCN(CC)C(=O)c1ccc(/C=C/c2c[nH]c3ccccc23)[n+](C)c1	none
COc1ccc(-c2ccc(C)cc2)cc1[C@H]1[C@H]2C=CC[C@@H](C)[C@@H]2C(=O)N1Cc1ccccc1	697 NFkB inh 41 | 697 NFkB conf 49
O=c1cccc2c1c1cc[nH]c3ccc(=O)n2c31	697 NFkB inh 55.9 (no result: CHOP inhibitor) | 697 NFkB conf 52.2
CC(=O)c1ccc(NC(=O)c2cnn3ccccc23)cc1	697 NFkB inh 36.4 | 697 NFkB conf inactive
